Results as given in ChEMBL document CHEMBL3352534, “A prodrug strategy for the oral delivery of a poorly soluble HCV NS5B thumb pocket 1 polymerase inhibitor using self-emulsifying drug delivery systems (SEDDS)” (Bioorg Med Chem Lett, 2015).
≈ marks a conversion by molar mass, not a printed value.

Columns and labels:
Plasma [1] = test: Prodrug conversion in human plasma assessed as half life
Plasma [2] = test: Prodrug conversion in rat plasma assessed as half life; format: ADME, cell-free
Procedure, shortened: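 Rat plasma (from centrifuged whole blood) was incubated with 2 µM compound at 37 °C. Samples were quenched 1:3 with acetonitrile/methanol 1:1, centrifuged and analysed by HPLC-PDA. Half-life was taken as 0.693/first-order rate of loss of the starting compound.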

[3] = Prodrug conversion in simulated gastric fluid assessed as half life; format: ADME; conditions: simulated gi fluid
Procedure, shortened: (§1)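 Incubations used 2 µM compound at 37 °C in either SGF (0.2% NaCl/HCl, pH 1.2, pepsin 3.2 mg/mL) or SIF (KH2PO4/NaOH, pH 7.5, pancreatin 10 mg/mL). Samples were quenched 1:2 with acetonitrile/methanol 1:1 and analysed by HPLC. t1/2 = 0.693/first-order disappearance rate.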

Intestine = test: Prodrug conversion in rat intestinal microsomes assessed as half life
[4] = Prodrug conversion in simulated intestinal fluid assessed as half life; format: ADME; conditions: simulated gi fluid; procedure, shortened: as §1
Liver microsome [5] = test: Prodrug conversion in rat liver microsomes assessed as half life
[6] = Prodrug conversion in human intestinal microsomes assessed as half life
Liver microsome [7] = test: Prodrug conversion in human liver microsomes assessed as half life
[8] = (§2) Cmax in rat plasma at 10 mg/kg, po using 0.5% Methyl cellulose, 0.3% Tween-80, 1% N-methylpyrrolidone in water vehicle; format: ADME, organism-based; parameters: dose 10 mg/kg, route oral; conditions: plasma
Procedure, shortened: (§3)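 Fasted rats were given a single 10 mg/kg oral dose, with n = 3 per dose and route. Plasma was extracted by solid-phase extraction. Analysis used HPLC with diode-array UV (200–400 nm, peak height at best S/N) or LC/MS. Calibration standards were made in blank plasma, with LOQ 7–14 ng/mL. Parameters came from noncompartmental analysis.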

[9] = (§4) AUC in rat plasma at 10 mg/kg, po using 0.5% Methyl cellulose, 0.3% Tween-80, 1% N-methylpyrrolidone in water vehicle; format: ADME, organism-based; parameters: dose 10 mg/kg, route oral; conditions: plasma; procedure, shortened: as §3
Rattus norvegicus [10] = test: Cmax in rat plasma assessed as (E)-3-(4-(1-(2-(5-chloropyrimidin-2-yl)-3-cyclopentyl-1-methyl-1H-indole-6-carboxamido)cyclobutanecarboxamido)-2-ethoxyphenyl)acrylic acid at 10 mg/kg, po using 0.5% Methyl cellulose, 0.3% Tween-80, 1% N-methylpyrrolidone in water vehicle; format: ADME, organism-based; parameters: dose 10 mg/kg, route oral; conditions: in vivo; procedure, shortened: as §3
Rattus norvegicus [11] = test: AUC in rat plasma assessed as (E)-3-(4-(1-(2-(5-chloropyrimidin-2-yl)-3-cyclopentyl-1-methyl-1H-indole-6-carboxamido)cyclobutanecarboxamido)-2-ethoxyphenyl)acrylic acid at 10 mg/kg, po using 0.5% Methyl cellulose, 0.3% Tween-80, 1% N-methylpyrrolidone in water vehicle; format: ADME, organism-based; parameters: dose 10 mg/kg, route oral; conditions: in vivo; procedure, shortened: as §3
[12] = (§5) Cmax in rat plasma at 10 mg/kg, po using 10.6% PEG400, 5.4% Cremophor EL, 2.6% Labrasol, 1.4% Capmul MCM in water (80%) vehicle; format: ADME, organism-based; parameters: dose 10 mg/kg, route oral; conditions: plasma; procedure, shortened: as §3
[13] = (§6) AUC in rat plasma at 10 mg/kg, po using 10.6% PEG400, 5.4% Cremophor EL, 2.6% Labrasol, 1.4% Capmul MCM in water (80%) vehicle; format: ADME, organism-based; parameters: dose 10 mg/kg, route oral; conditions: plasma; procedure, shortened: as §3
Rattus norvegicus [14] = test: Cmax in rat plasma assessed as (E)-3-(4-(1-(2-(5-chloropyrimidin-2-yl)-3-cyclopentyl-1-methyl-1H-indole-6-carboxamido)cyclobutanecarboxamido)-2-ethoxyphenyl)acrylic acid at 10 mg/kg, po using 10.6% PEG400, 5.4% Cremophor EL, 2.6% Labrasol, 1.4% Capmul MCM in water (80%) vehicle; format: ADME, organism-based; parameters: dose 10 mg/kg, route oral; conditions: in vivo; procedure, shortened: as §3
Rattus norvegicus [15] = test: AUC in rat plasma assessed as (E)-3-(4-(1-(2-(5-chloropyrimidin-2-yl)-3-cyclopentyl-1-methyl-1H-indole-6-carboxamido)cyclobutanecarboxamido)-2-ethoxyphenyl)acrylic acid at 10 mg/kg, po using 10.6% PEG400, 5.4% Cremophor EL, 2.6% Labrasol, 1.4% Capmul MCM in water (80%) vehicle; format: ADME, organism-based; parameters: dose 10 mg/kg, route oral; conditions: in vivo; procedure, shortened: as §3
[16] = Prodrug solubility in capmul; format: ADME
[17] = Prodrug solubility in solutol; format: ADME
[18] = Prodrug solubility in Labrasol; format: ADME
[19] = Dissociation constant, pKa of the compound; format: physicochemical
Rattus norvegicus [20] = test: as §5; format: ADME, organism-based; parameters: dose 10 mg/kg, route oral; conditions: in vivo, BLD = below limit of detection; procedure, shortened: as §3
Rattus norvegicus [21] = test: as §6; format: ADME, organism-based; parameters: dose 10 mg/kg, route oral; conditions: in vivo, BLD = below limit of detection; procedure, shortened: as §3
Rattus norvegicus [22] = test: as §2; format: ADME, organism-based; parameters: dose 10 mg/kg, route oral; conditions: in vivo, BLD = below limit of detection; procedure, shortened: as §3
Rattus norvegicus [23] = test: as §4; format: ADME, organism-based; parameters: dose 10 mg/kg, route oral; conditions: in vivo, BLD = below limit of detection; procedure, shortened: as §3
[24] = Solubility of the compound at pH 6.8; format: physicochemical; conditions: buffer

Compound | t1/2 (Plasma [1]) [h] | t1/2 (Plasma [2]) [h] | t1/2 [3] [h] | t1/2 (Intestine) [h] | t1/2 [4] [h] | t1/2 (Liver microsome [5]) [h] | t1/2 [6] [h] | t1/2 (Liver microsome [7]) [h] | Cmax [8] [nM] | AUC [9] [µM·h] | Cmax (Rattus norvegicus [10]) [nM] | AUC (Rattus norvegicus [11]) [µM·h] | Cmax (Rattus norvegicus [14]) [nM] | AUC (Rattus norvegicus [15]) [µM·h] | solubility [16] [mg/mL] | solubility [17] [mg/mL] | solubility [18] [mg/mL] | pKa [19] | Cmax (Rattus norvegicus [20]) | AUC (Rattus norvegicus [21]) | also measured
CCOc1cc(NC(=O)C2(NC(=O)c3ccc4c(C5CCCC5)c(-c5ncc(Cl)cn5)n(C)c4c3)CCC2)ccc1/C=C/C(=O)OC | > 5 | > 5 | 2.5 | 1.82 | 6.87 | 1.63 | 9.07 | 12.7 | 10 | 0.07 | 510 | 5.7 | 5200 | 30.7 | – | – | – | – | – | – | Cmax [12]: 840 nM; AUC [13]: 2.6 µM·h
CCOc1cc(NC(=O)C2(NC(=O)c3ccc4c(C5CCCC5)c(-c5ncc(Cl)cn5)n(C)c4c3)CCC2)ccc1/C=C/C(=O)OCCN(C)C | > 5 | 1.4 | 1.82 | 1.47 | 6.6 | 0.317 | > 5 | 1.5 | – | – | – | – | 1600 | 10.1 | < 100 | < 100 | < 100 | 7.7 | BLD | BLD | –
CCOc1cc(NC(=O)C2(NC(=O)c3ccc4c(C5CCCC5)c(-c5ncc(Cl)cn5)n(C)c4c3)CCC2)ccc1/C=C/C(=O)OCOP(=O)(O)OC(C)(C)C | – | – | – | – | – | 0.13 | – | 1.48 | – | – | 80 | 0.49 | – | – | – | – | – | – | – | – | Cmax (Rattus norvegicus [22]): BLD; AUC (Rattus norvegicus [23]): BLD; solubility [24]: 0.781 mg/mL (≈ 0.966 mM)
CCOc1cc(NC(=O)C2(NC(=O)c3ccc4c(C5CCCC5)c(-c5ncc(Cl)cn5)n(C)c4c3)CCC2)ccc1/C=C/C(=O)OCC(=O)N1CCN(C)CC1 | – | – | – | – | – | 0.15 | – | 0.35 | – | – | – | – | 260 | 1.5 | < 100 | < 100 | < 100 | 6.6 | BLD | BLD | –
CCOc1cc(NC(=O)C2(NC(=O)c3ccc4c(C5CCCC5)c(-c5ncc(Cl)cn5)n(C)c4c3)CCC2)ccc1/C=C/C(=O)OCOP(=O)(O)O | – | – | 1.3 | 0.083 | – | 0.15 | 0.467 | 0.167 | 50 | 0.09 | 4200 | 14.5 | – | – | – | – | – | – | – | – | solubility [24]: 0.14 mg/mL (≈ 0.186 mM)
